Data taken from ChEMBL document CHEMBL1255289, “In vitro antifungal activities of isavuconazole (BAL4815), voriconazole, and fluconazole against 1,007 isolates of zygomycete, Candida, Aspergillus, Fusarium, and Scedosporium species” (2008).
Values after ≈ are worked out from the molar mass of the structure shown.

What was measured:
Assay type in all cases: functional
Candida parapsilosis = test: Antifungal activity against Candida parapsilosis isolates after 48 hrs by CLSI M27-A2 procedure based assay; conditions: Lodderomyces parapsilosis, 48 h
How it was run: (§1)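 Candida isolates tested by CLSI M27-A2 broth microdilution at final 0.015–16 µg/ml, or 0.125–128 µg/ml for the comparator azole. Incubation was at 35°C with a visual read at 48 h. MIC-2 was the lowest concentration giving a prominent turbidity drop, about 50% growth inhibition.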

Candida albicans = test: Antifungal activity against Candida albicans isolates after 48 hrs by CLSI M27-A2 procedure based assay; conditions: Candida albicans, 48 h; how it was run: as §1
Nakaseomyces glabratus = test: Antifungal activity against Candida glabrata isolates after 48 hrs by CLSI M27-A2 procedure based assay; conditions: Nakaseomyces glabratus, 48 h; how it was run: as §1
Candida tropicalis = test: Antifungal activity against Candida tropicalis isolates after 48 hrs by CLSI M27-A2 procedure based assay; conditions: Candida tropicalis, 48 h; how it was run: as §1
Candida = test: Antifungal activity against Candida sp. isolates after 48 hrs by CLSI M27-A2 procedure based assay
How it was run: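 Candida isolates were stored at –70°C as yeast suspensions and subcultured on potato dextrose or Sabouraud agar before use. Broth microdilution used DMSO drug stocks, with final well concentrations of 0.015–16 or 0.125–128 µg/ml depending on the azole. Plates were incubated at 35°C and read macroscopically at 48 h. MIC-2 was the lowest concentration giving a prominent turbidity decrease (~50% growth inhibition).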

Pichia kudriavzevii = test: Antifungal activity against Candida krusei isolates after 48 hrs by CLSI M27-A2 procedure based assay; how it was run: as §1
Syncephalastrum [1] = test: Antifungal activity against Syncephalastrum isolates assessed as lowest compound concentration that produced complete inhibition of microbial growth after 24 hrs by CLSI M38-A procedure based assay
How it was run: (§2)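 Zygomycete isolates subcultured on potato dextrose or Sabouraud agar, then tested by CLSI M38-A broth microdilution. Drugs were serially diluted in plates at final 0.015–16 µg/ml and incubated at 35°C. Plates were read by eye at 24 h. MIC-0 was the lowest concentration giving complete growth inhibition.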

Cunninghamella [2] = test: Antifungal activity against Cunninghamella isolates assessed as lowest compound concentration that produced complete inhibition of microbial growth after 24 hrs by CLSI M38-A procedure based assay; how it was run: as §2
Cunninghamella [3] = test: Antifungal activity against Cunninghamella isolates assessed as lowest compound concentration that produced slight growth or approximately 25% of that of growth control after 24 hrs by CLSI M38-A procedure based assay
How it was run: (§3)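 Clinical isolates were kept at –70°C as spore suspensions in sterile water and subcultured on potato dextrose or Sabouraud agar before testing. Broth microdilution used DMSO stocks in trays stored at –70°C, with final drug 0.015–16 µg/ml.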

Aspergillus flavus = test: Antifungal activity against Aspergillus flavus isolates after 48 hrs by CLSI M38-A procedure based assay; conditions: Aspergillus flavus, 48 h
How it was run: (§4)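 Aspergillus isolates tested by CLSI M38-A broth microdilution at final 0.015–16 µg/ml and 35°C. Plates were read macroscopically at 48 h. The MIC was the lowest concentration producing complete inhibition of growth (MIC-0).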

Scedosporium apiospermum [4] = test: Antifungal activity against Scedosporium apiospermum isolates assessed as lowest compound concentration that produced complete inhibition of microbial growth after 24 hrs by CLSI M38-A procedure based assay; conditions: Scedosporium apiospermum, 24 h
Aspergillus niger = test: Antifungal activity against Aspergillus niger isolates after 48 hrs by CLSI M38-A procedure based assay; conditions: Aspergillus niger, 48 h; how it was run: as §4
Fusarium [5] = test: Antifungal activity against Fusarium sp. isolates assessed as lowest compound concentration that produced complete inhibition of microbial growth after 24 hrs by CLSI M38-A procedure based assay; conditions: Fusarium, 24 h
Mucor [6] = test: Antifungal activity against Mucor isolates assessed as lowest compound concentration that produced slight growth or approximately 25% of that of growth control after 24 hrs by CLSI M38-A procedure based assay; how it was run: as §3
Aspergillus fumigatus = test: Antifungal activity against Aspergillus fumigatus isolates after 48 hrs by CLSI M38-A procedure based assay; conditions: Aspergillus fumigatus, 48 h; how it was run: as §4
Aspergillus terreus = test: Antifungal activity against Aspergillus terreus isolates after 48 hrs by CLSI M38-A procedure based assay; conditions: Aspergillus terreus, 48 h; how it was run: as §4
Absidia [7] = test: Antifungal activity against Absidia isolates assessed as lowest compound concentration that produced complete inhibition of microbial growth after 24 hrs by CLSI M38-A procedure based assay; how it was run: as §2
Rhizopus [8] = test: Antifungal activity against Rhizopus isolates assessed as lowest compound concentration that produced complete inhibition of microbial growth after 24 hrs by CLSI M38-A procedure based assay; conditions: Rhizopus, 24 h; how it was run: as §2
Aspergillus sp. = test: Antifungal activity against Aspergillus sp. isolates after 48 hrs by CLSI M38-A procedure based assay; how it was run: as §4
Scedosporium apiospermum [9] = test: Antifungal activity against Scedosporium apiospermum isolates assessed as lowest compound concentration that produced slight growth or approximately 25% of that of growth control after 24 hrs by CLSI M38-A procedure based assay
Absidia [10] = test: Antifungal activity against Absidia isolates assessed as lowest compound concentration that produced slight growth or approximately 25% of that of growth control after 24 hrs by CLSI M38-A procedure based assay; how it was run: as §3
Lomentospora prolificans [11] = test: Antifungal activity against Scedosporium prolificans isolates assessed as lowest compound concentration that produced complete inhibition of microbial growth after 24 hrs by CLSI M38-A procedure based assay; conditions: Lomentospora prolificans, 24 h
Rhizopus [12] = test: Antifungal activity against Rhizopus isolates assessed as lowest compound concentration that produced slight growth or approximately 25% of that of growth control after 24 hrs by CLSI M38-A procedure based assay
How it was run: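 Rhizopus isolates tested by CLSI M38-A broth microdilution at final 0.015–16 µg/ml, 35°C, read by eye at 24 h.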

Mucor [13] = test: Antifungal activity against Mucor isolates assessed as lowest compound concentration that produced complete inhibition of microbial growth after 24 hrs by CLSI M38-A procedure based assay; conditions: Mucor, 24 h; how it was run: as §2
Fusarium [14] = test: Antifungal activity against Fusarium sp. isolates assessed as lowest compound concentration that produced slight growth or approximately 25% of that of growth control after 24 hrs by CLSI M38-A procedure based assay
Syncephalastrum [15] = test: Antifungal activity against Syncephalastrum isolates assessed as lowest compound concentration that produced slight growth or approximately 25% of that of growth control after 24 hrs by CLSI M38-A procedure based assay; how it was run: as §3
Lomentospora prolificans [16] = test: Antifungal activity against Scedosporium prolificans isolates assessed as lowest compound concentration that produced slight growth or approximately 25% of that of growth control after 24 hrs by CLSI M38-A procedure based assay

OC(Cn1cncn1)(Cn1cncn1)c1ccc(F)cc1F [FLUCONAZOLE]
MIC50 (Candida parapsilosis): 0.5 µg/mL (≈ 1.63 µM)
MIC90 (Candida parapsilosis): 1 µg/mL (≈ 3.27 µM)
MIC50 (Candida albicans): 0.25 µg/mL (≈ 0.816 µM)
MIC90 (Candida albicans): 16 µg/mL (≈ 52.2 µM)
MIC50 (Nakaseomyces glabratus): 16 µg/mL (≈ 52.2 µM)
MIC90 (Nakaseomyces glabratus): 32 µg/mL (≈ 104 µM)
MIC (Candida tropicalis): 0.25 µg/mL (≈ 0.816 µM)
MIC50 (Candida tropicalis): 0.25 µg/mL (≈ 0.816 µM)
MIC90 (Candida tropicalis): 2 µg/mL (≈ 6.53 µM)
MIC (Candida): 0.25 µg/mL (≈ 0.816 µM)
MIC (Pichia kudriavzevii): 16 µg/mL (≈ 52.2 µM)

C[C@@H](c1ncncc1F)[C@](O)(Cn1cncn1)c1ccc(F)cc1F [VORICONAZOLE]
MIC (Syncephalastrum [1]): 4 µg/mL (≈ 11.5 µM)
MIC (Cunninghamella [2]): > 16 µg/mL
MIC (Cunninghamella [3]): 8 µg/mL (≈ 22.9 µM)
MIC50 (Aspergillus flavus): 1 µg/mL (≈ 2.86 µM)
MIC90 (Aspergillus flavus): 1 µg/mL (≈ 2.86 µM)
MIC50 (Scedosporium apiospermum [4]): 0.5 µg/mL (≈ 1.43 µM)
MIC90 (Scedosporium apiospermum [4]): 1 µg/mL (≈ 2.86 µM)
MIC50 (Aspergillus niger): 1 µg/mL (≈ 2.86 µM)
MIC90 (Aspergillus niger): 1 µg/mL (≈ 2.86 µM)
MIC50 (Fusarium [5]): 4 µg/mL (≈ 11.5 µM)
MIC90 (Fusarium [5]): 16 µg/mL (≈ 45.8 µM)
MIC50 (Mucor [6]): 16 µg/mL (≈ 45.8 µM)
MIC90 (Mucor [6]): > 16 µg/mL
MIC (Candida parapsilosis): < 0.015 µg/mL
MIC50 (Candida parapsilosis): < 0.015 µg/mL
MIC90 (Candida parapsilosis): 0.06 µg/mL (≈ 0.172 µM)
MIC50 (Aspergillus fumigatus): 0.5 µg/mL (≈ 1.43 µM)
MIC90 (Aspergillus fumigatus): 1 µg/mL (≈ 2.86 µM)
MIC50 (Candida albicans): 0.03 µg/mL (≈ 0.0859 µM)
MIC90 (Candida albicans): 0.06 µg/mL (≈ 0.172 µM)
MIC50 (Aspergillus terreus): 1 µg/mL (≈ 2.86 µM)
MIC90 (Aspergillus terreus): 1 µg/mL (≈ 2.86 µM)
MIC (Absidia [7]): 4 µg/mL (≈ 11.5 µM)
MIC (Rhizopus [8]): 8 µg/mL (≈ 22.9 µM)
MIC50 (Rhizopus [8]): 8 µg/mL (≈ 22.9 µM)
MIC90 (Rhizopus [8]): 16 µg/mL (≈ 45.8 µM)
MIC50 (Nakaseomyces glabratus): 0.125 µg/mL (≈ 0.358 µM)
MIC90 (Nakaseomyces glabratus): 1 µg/mL (≈ 2.86 µM)
MIC (Aspergillus sp.): 0.125 µg/mL (≈ 0.358 µM)
MIC50 (Candida tropicalis): 0.03 µg/mL (≈ 0.0859 µM)
MIC90 (Candida tropicalis): 0.06 µg/mL (≈ 0.172 µM)
MIC50 (Scedosporium apiospermum [9]): 0.25 µg/mL (≈ 0.716 µM)
MIC90 (Scedosporium apiospermum [9]): 0.5 µg/mL (≈ 1.43 µM)
MIC (Absidia [10]): 4 µg/mL (≈ 11.5 µM)
MIC (Lomentospora prolificans [11]): 16 µg/mL (≈ 45.8 µM)
MIC (Candida): 0.006 µg/mL (≈ 0.0172 µM)
MIC50 (Rhizopus [12]): 8 µg/mL (≈ 22.9 µM)
MIC90 (Rhizopus [12]): > 16 µg/mL
MIC50 (Mucor [13]): > 16 µg/mL
MIC90 (Mucor [13]): > 16 µg/mL
MIC50 (Fusarium [14]): 4 µg/mL (≈ 11.5 µM)
MIC90 (Fusarium [14]): 8 µg/mL (≈ 22.9 µM)
MIC (Pichia kudriavzevii): 0.125 µg/mL (≈ 0.358 µM)
MIC (Syncephalastrum [15]): 2 µg/mL (≈ 5.73 µM)
MIC (Lomentospora prolificans [16]): 4 µg/mL (≈ 11.5 µM)
